Source: PubChem BioAssay (several laboratories)
TRPML3 ag = human TRPML3 channel agonists, primary screen, cell-based, HEK293 TRPML3-YFP, Fluo-8 calcium fluorescence, 3 µM; hit rate 0.29% among 220,000; activation, % at 3 µM; Mucolipin-3 (Homo sapiens), Q8TDD5; AID 1448, 2008; 100% = the carbachol control signal;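 active = activation above its plate's cutoff, the mean activation of the plate's test wells plus 3 SD, cut at about 12% in these data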;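 also: 0% = DMSO only wells and 100% = carbachol wells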
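Material: HEK293 cells stably carrying human TRPML3-YFP; compound dosing: single dose, 3 µM final nominal compound, 0.3% DMSO final; incubation: 1-h 37 °C dye load, 5-s basal, 120-s post-compound reads; technique: Fluo-8 intracellular calcium fluorescence, excitation 470-495 nm, emission 515-575 nm; read-out basis: percent activation from peak-to-basal fluorescence ratio, scaled between DMSO and carbachol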
OXTR potentiator = human OXTR potentiators, primary screen, fluorescence, CHO-OTR cells, Fluo-8 calcium. Oxytocin receptor (Homo sapiens), P30559. Fluo-8 calcium fluorescence, potentiator mode; 0% = oxytocin EC15, 100% = EC100. activation, % at 3 µM. hit rate 0.061% among 320,000. AID 2445, 2010;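 active = activation above that plate's cutoff, the mean activation of tested compounds plus 3 SD, cut at about 6.6% in these data, passing the limit was not always enough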;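 also: 100% uses oxytocin at 75 nM as the full agonist control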
Target sequence (P30559 whole entry, looked up): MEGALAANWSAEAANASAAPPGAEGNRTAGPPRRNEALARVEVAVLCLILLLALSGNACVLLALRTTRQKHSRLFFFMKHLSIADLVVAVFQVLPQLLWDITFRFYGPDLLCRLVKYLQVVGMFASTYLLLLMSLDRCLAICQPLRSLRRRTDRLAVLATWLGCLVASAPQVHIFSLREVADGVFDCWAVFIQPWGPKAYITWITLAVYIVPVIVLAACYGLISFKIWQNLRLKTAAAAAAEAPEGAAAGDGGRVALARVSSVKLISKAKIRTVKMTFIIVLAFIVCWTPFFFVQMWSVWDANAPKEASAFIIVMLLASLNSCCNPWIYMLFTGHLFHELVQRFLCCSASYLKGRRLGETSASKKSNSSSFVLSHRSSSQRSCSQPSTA
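Assay system: CHO cell line stably expressing human OTR. Reagent: EC15 oxytocin agonist. Dosing: single dose, 3.0 µM nominal final compound concentration. Timing: compound 6 min at room temperature before oxytocin, 100 s read. Signal: kinetic Fluo-8 calcium fluorescence. Controls: oxytocin EC15 low and EC100 high.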
V1R ag counter = agonists of human V1a receptor, primary screen, counter-screen for OXTR agonist project, fluorescence, CHO-V1R cells. Fluo-8 calcium fluorescence, agonist mode; 0% DMSO, 100% 3 nM vasopressin. hit rate 0.25% among 320,000. activation, % at 3 µM;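 active = activation above the mean activation of all tested compounds plus 3 SD, per screening run, cut at about 20% in these data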;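 also: signal is peak over basal fluorescence ratio across a 100 second FLIPR read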
CRFR2-BP ag = agonists of CRF-BP/CRF-R2 complex, primary screen, cell-based, HEK293, calcium dye fluorescence, uHTS. CRF-binding protein / CRF receptor 2 complex (human). calcium dye fluorescence (FLIPR); percent of saturating CRF peptide response. activation, % at 13.2 µM. hit rate 0.46% among 350,000;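 active = activation of at least 50%, plus an integration ratio under a set limit after plate pattern correction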;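 also: plate controls were neutral control wells without compound for no effect and CRF at EC100 for full effect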
zfTRPN1 agonist = zebrafish TRPN1 channel agonists, primary screen, cell-based, HEK293, calcium fluorescence; HEK293 zebrafish TRPN1-YFP, Fluo-8 calcium fluorescence; 100% = response to 87 µM carbachol; activation, % at 3 µM; hit rate 0.18% among 220,000;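 active = activation above its plate's cutoff, the mean activation of test wells on that plate plus 3 SD, cut at about 19% in these data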;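 also: 0% = DMSO alone and 100% = 87 µM carbachol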
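Material – zebrafish TRPN1-YFP in HEK293 cells · Doses – 3 µM single point · Schedule – dye 1 h 37 °C plus 30 min RT · Signal – Fluo-8 calcium fluorescence, excitation 470-495 nm, emission 515-575 nm · Read-out – % activation versus carbachol response · Control set – carbachol high, DMSO low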
OXTR ag = human OXTR agonists, primary screen, fluorescence, CHO-OTR cells, Fluo-8 calcium; Oxytocin receptor (Homo sapiens), P30559; Fluo-8 calcium fluorescence; normalized: DMSO 0%, oxytocin 100%; activation, % at 3 µM; hit rate 0.32% among 320,000; AID 2435, 2010;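 active = activation above the mean of all tested compounds plus 3 SD, cutoff set per screening run, cut at about 20% in these data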;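 also: peak over basal fluorescence ratio from a 100 s FLIPR kinetic read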
Active calls of the source: *; · = not tested or not shown. Compounds with a hit are over-represented: about 0.83% of the library has one in this group of screens.

SMILES	TRPML3 ag	OXTR potentiator	V1R ag counter	CRFR2-BP ag	zfTRPN1 agonist	OXTR ag
Cc1ccccc1C(=O)NNC(=O)CCCCC(=O)NNC(=O)c1ccccc1C	·	-1	2	-1	·	0
CCOc1ccc(NC(=O)CN2C(=O)NC(C)(c3ccc(OC(F)F)cc3)C2=O)cc1 (configuration not stated)	·	-17	43*	74*	·	43*
CN1CCN(S(=O)(=O)c2ccc3ccccc3c2)CC1	1	9	0	0	0	-1
CCOC(=O)C1=C(COC(=O)c2ccc3ccccc3c2O)NC(=O)NC1C (configuration not stated)	·	-11	1	53*	·	0
O=C(Cc1ccccc1[N+](=O)[O-])Nc1ccc(S(=O)(=O)N2CCCC2)cc1	·	0	4	·	·	2
CCOC(=O)c1ccc(NCn2c(=O)oc3ccccc32)cc1	2	-14	6	62*	2	5
CCN(CC)c1ccc(C=C2SC(=S)NC2=O)cc1	·	·	·	168*	·	·
Cc1ccc(S(=O)(=O)Nc2ccc(NC(=O)c3c(F)c(F)c(F)c(F)c3F)cc2)cc1	5	-17	27*	58*	27*	37*
C=CCN1C(=O)/C(=C/c2ccc(OCC(=O)O)cc2)S/C1=N/c1nccs1	0	-2	0	-2	-1	-2
CN(C(=O)c1ccc(NC(=O)Cc2ccc([N+](=O)[O-])cc2)cc1)C1CCCC1	·	-12	21*	11	·	22*
COC(=O)C1=NN(C(=O)c2ccc(Br)cc2)C(O)(C(C)(C)C)C1 (configuration not stated)	0	·	·	52*	0	·
CN1CCc2c(sc3c2C(=O)NC(c2cccs2)N3)C1 (configuration not stated)	1	-5	3	58*	1	3
O=C(CCc1ccccc1)NNC(=O)COc1ccccc1Cl	·	-3	0	0	·	0
CCN1CCN(c2ccc(S(=O)(=O)N3CCCCC3)cc2NC(=O)Cc2ccc(Cl)c(Cl)c2)CC1	·	-18	49*	16	·	86*
CCOc1ccc(/C=C2\CCCc3c2nc2ccccc2c3C(=O)O)cc1OC	·	-17	135*	·	·	100*
CCN(CC)C1=CC2=CC(=C(C#N)C#N)CCC2CC1 (configuration not stated)	298*	-21	750*	533	332*	807*
O=C(COc1ncnc2ccccc12)NC1CCCCC1	·	-3	2	1	·	0
COc1ccccc1CNC(=O)CN1C(=O)NC2(CCCCCCC2)C1=O	·	4	1	-4	·	1
Cc1[nH]c2ccccc2c1C(=O)CN1CCCCC1C (configuration not stated)	1	-11	1	74*	2	1
CCOC(=O)CC1C(=O)NCCN1S(=O)(=O)c1ccc(Cl)c(Cl)c1 (configuration not stated)	0	-12	0	-3	1	4
O=c1c(/C=C(\O)c2ccc(F)cc2)nc2ccccc2n1-c1ccccc1	0	-15	1	163*	-1	4
COc1ccc(OC)c(N(CC(=O)N2CCC(C)CC2)S(=O)(=O)c2ccccc2)c1	8	-1	-1	-1	0	-1
CCOc1ccc(S(=O)(=O)Nc2cccc(C(=O)N3CC(C)OC(C)C3)c2)cc1 (configuration not stated)	·	-14	2	0	·	2
Nc1c(S(=O)(=O)c2ccccc2)c2nc3ccccc3nc2n1Cc1ccco1	3	0	2	65*	2	4
CSC(C1CCCC1)n1nnc2ccccc21 (configuration not stated)	·	-2	-2	0	·	-2
SMILES	TRPML3 ag	OXTR potentiator	V1R ag counter	CRFR2-BP ag	zfTRPN1 agonist	OXTR ag
CCOC(=O)C1CCCN(c2ncnc3c2cnn3-c2ccc(Cl)cc2)C1 (configuration not stated)	0	-4	1	101*	1	1
Cc1ccccc1SCC(=O)N/N=C/c1ccc(F)cc1	·	-13	3	-2	·	5
CCn1ncc(CN2CCC(n3nccc3NC(=O)c3ccccc3Cl)CC2)c1C	·	·	·	-1	·	·
CCOc1cc(CNCCc2ccc(S(N)(=O)=O)cc2)cc(Cl)c1OCc1ccccc1	2	-14	22*	0	4	37*
O=C(c1c(F)cccc1F)N(C1CCCCC1)C1CCCCC1	·	3	-1	-2	·	-2
O=C(NC1CCCCC1)N1CCCc2ccccc21	0	-1	-1	0	-2	-2
O=C(NNC(=O)C12CC3CC(CC(C3)C1)C2)c1ccccc1O	·	-3	0	2	·	1
CN(C)c1ccc(/C=C/c2nc3ccccc3s2)cc1	0	-13	6	65*	2	3
Cc1ccc(S(=O)(=O)Nc2ccccc2N2CCCCC2)cc1	·	-6	-1	10	·	-2
Cc1ccc(C(=O)NCC(=O)OCC(=O)N(CC(C)C)c2c(N)n(Cc3ccccc3)c(=O)[nH]c2=O)s1	·	·	·	-1	·	·
CCOc1ccc(S(=O)(=O)Nc2ccc(C(=O)N3CC(C)OC(C)C3)cc2)cc1 (configuration not stated)	·	-18	27*	36	·	34*
Cc1nn(-c2ccccn2)c2c1C(=O)CC(C)(C)C2N=[N+]=[N-] (configuration not stated)	·	·	·	-1	·	·
COCCn1c(SCC(=O)Nc2ccc3[nH]c(=O)[nH]c3c2)nc2ccccc21	·	-1	-1	0	·	0
Cc1ccc(C(=O)NNC(=S)NC(=O)COc2ccccc2)cc1	0	-11	0	142*	0	0
CCn1ncc(Cl)c1C(=O)NC(=S)Nc1ccccc1Br	·	-6	-1	25	·	-1
COC(=O)[C@@]1(C)[C@H]2C(=O)N(C)C(=O)[C@H]2[C@H]2CN(C)C(=NC3CCCCC3)N21	·	·	·	-2	·	·
O=S1(=O)N=C(c2ccccc2)c2ccccc21	·	-7	0	-2	·	-1
N=C1/C(=C\c2coc3ccccc3c2=O)C(=O)N=C2SC=CN12	66*	-10	84*	181*	176*	116*
CCCNC(=O)Cn1c(=O)/c(=C\c2ccc(-c3cccc([N+](=O)[O-])c3)o2)s/c1=C\C(=O)C(C)(C)C	1	-11	2	57*	0	2
Cc1ccc(-n2c(N)c(C#N)c(-c3ccc(Cl)cc3)c(C#N)c2=O)cc1	0	-25	24*	-2	2	29*
